Source: PubChem BioAssay
Compounds with a hit are over-represented: about 2.6% of the library has one in this group of screens.
Exocytosis inh: lytic granule exocytosis inhibition; TALL-104 LAMP-1 surface exposure, flow cytometry; cells stimulated with thapsigargin and PMA; inhibition, % at 10 µM; 360,000 compounds, 0.66% hits; AID 651702;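 active = inhibition above about 55%, limit read from the data; inconclusive = no clear call, values can overlap the other calls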
TbMetRS inhib: Trypanosoma brucei MetRS inhibition; purified T. brucei MetRS, ATP depletion, Kinase-Glo luminescence; inhibition, % at 11.9 µM; 360,000 compounds, 0.4% hits;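 active = inhibition above a per-plate cutoff of the control wells' mean inhibition plus 3 SD, cut at about 5.5% in these data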;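 note: 0% = DMSO wells median and 100% = median of wells with control inhibitor compound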
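Material – parasite MetRS enzyme · Medium – HEPES-MgCl2-KCl buffer plus DTT, spermine, BSA, pyrophosphatase · Reagent – ATP, methionine and E. coli bulk tRNA substrates · Times – 15 min enzyme-compound preincubation, 2 h reaction, 10 min detection, 25 °C · Measured by – luminescence of leftover ATP · Evaluation – percent inhibition relative to median high and low control wells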
ABCB6 inh MLPCN: inhibitors of human ABC transporter ABCB6 | Q9NP58 | K562-ABCB6 porphyrin accumulation, flow cytometry, 1 h; active compounds read low | fluorescence ratio to DMSO, % at 10 µM | 360,000 compounds, 0.19% hits;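 active = fluorescence ratio to DMSO below 75%, the collection mean minus 3 SD; inconclusive = too few cells collected in the well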;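 note: signal is porphyrin accumulated inside mitochondria; 100% equals median channel fluorescence of DMSO control wells; lower ratio means ABCB6 inhibition with less porphyrin fluorescence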
Target sequence (Q9NP58 whole entry, looked up): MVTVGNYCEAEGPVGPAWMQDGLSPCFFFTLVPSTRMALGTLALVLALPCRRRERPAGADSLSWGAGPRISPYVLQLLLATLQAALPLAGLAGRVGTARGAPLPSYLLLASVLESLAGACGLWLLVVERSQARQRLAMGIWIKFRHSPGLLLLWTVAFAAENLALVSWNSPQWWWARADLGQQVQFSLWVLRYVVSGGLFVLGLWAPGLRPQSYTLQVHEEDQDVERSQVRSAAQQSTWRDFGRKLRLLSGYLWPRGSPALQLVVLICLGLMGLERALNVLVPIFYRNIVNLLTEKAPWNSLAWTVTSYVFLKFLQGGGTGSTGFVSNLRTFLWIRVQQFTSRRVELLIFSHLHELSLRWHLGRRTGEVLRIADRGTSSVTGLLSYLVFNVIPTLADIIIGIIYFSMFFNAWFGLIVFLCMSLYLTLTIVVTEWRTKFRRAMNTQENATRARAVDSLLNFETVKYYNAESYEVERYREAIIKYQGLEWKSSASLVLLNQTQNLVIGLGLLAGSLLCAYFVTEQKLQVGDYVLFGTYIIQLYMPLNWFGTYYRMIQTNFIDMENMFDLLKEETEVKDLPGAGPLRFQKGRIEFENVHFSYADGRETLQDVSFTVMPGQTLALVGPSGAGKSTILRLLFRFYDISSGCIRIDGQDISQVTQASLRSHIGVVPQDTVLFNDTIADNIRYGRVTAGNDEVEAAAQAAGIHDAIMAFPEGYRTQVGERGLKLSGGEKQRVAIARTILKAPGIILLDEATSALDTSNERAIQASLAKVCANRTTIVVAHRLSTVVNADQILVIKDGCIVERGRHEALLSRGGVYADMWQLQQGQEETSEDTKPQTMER
hiPSC survival: increases survival of single human iPS cells; survival enhancement, % at 20 µM; 360,000 compounds, 0.044% hits; hiPSC single-cell survival, ATPlite luminescence; 100% = ROCK inhibitor wells, 0% = DMSO; in the data active = survival enhancement above about 18%;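 note: cells exposed to compounds for 16 hours before the ATP read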
MC4R antagonist: human MC4R antagonism in cAMP assay. 360,000 compounds, 0.48% hits. AID 540295. inhibition, % at 6.5 µM. MC4R-expressing cells, MTII-stimulated cAMP, LANCE TR-FRET. P32245;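 active = inhibition above its plate's cutoff, the mean of tested wells on that plate plus 3 SD, cut at about 29% in these data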;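 note: 0% = Melanotan II alone and 100% = Melanotan II plus saturating MCL0020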
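system = U2OS cells with stable human MC4R expression | also added = Melanotan II challenge after compound preincubation | dosing = one concentration, 6.5 µM nominal | incubation = compound 30 min, challenge 1 h, detection 1 h | measured by = TR-FRET with Eu-cAMP and labeled anti-cAMP, 671 nm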
MC4R barr agon: agonists of human melanocortin 4 receptor (MC4R) beta-arrestin; activation, % at 8.9 µM; U2OS MC4R beta-arrestin complementation, luminescence; percent of melanotan II response, DMSO zero; P32245; 360,000 compounds, 0.98% hits;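 active = activation above a per-plate cutoff, the mean activation of sample wells on that plate plus 3 SD, cut at about 8% in these data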
cAMP nonselect: nonselective cAMP signaling inhibitor, MC4R antagonist counter-screen | AID 602193 | inhibition, % at 6.5 µM | 1,600 compounds, 26% hits | shares compounds with MC4R antagonist | parental U2OS, forskolin cAMP, LANCE TR-FRET;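 active = mean inhibition over triplicates above the low-control well mean plus 3 SD, set per campaign, cut at about 13% in these data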;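 note: signal is single emission at 671 nm which falls as cellular cAMP rises; 0% = forskolin-stimulated wells and 100% = buffer without forskolin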
MC4R antag conf: human MC4R cAMP antagonism confirmation | AID 602195 | inhibition, % at 6.5 µM | shares compounds with MC4R antagonist | MC4R-expressing cells, MTII-stimulated cAMP, TR-FRET | 1,600 compounds, 27% hits; in the data active = inhibition above about 29%;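 note: 0% = agonist stimulated wells alone and 100% = agonist stimulated wells plus saturating reference antagonist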
* marks the source's active call; other numbers are inactive results; u = inconclusive; x = no result given.

SMILES	Exocytosis inh	TbMetRS inhib	ABCB6 inh MLPCN	hiPSC survival	MC4R antagonist	MC4R barr agon	cAMP nonselect	MC4R antag conf
COc1cccc(C(c2sc3nc(C)nn3c2O)N2CCc3ccccc3C2)c1 (stereo unspecified)	-1	0	98	-2	33*	1	0	-8
Cc1ccc(-n2nc(-c3ccc(OC(F)(F)F)cc3)cc2N)cc1C	-4	0	92	-1	29*	4	4	8
CC(CCc1ccccc1)NC(=O)COC(=O)c1ccc(S(C)(=O)=O)c([N+](=O)[O-])c1 (stereo unspecified)	27	-1	96	0	70*	-3	32*	55*
COc1ccc(S(=O)(=O)N2CCCCC2)cc1NC(=O)Cn1cnc2c1c(=O)n(C)c(=O)n2C	-20	0	92	-1	1	-1	x	x
O=C1CNC(=O)/C1=C/c1ccc(Br)cc1	-1	0	96	0	32*	0	1	-6
COc1ccc(/C=C2\C(=O)NC(=S)N2C(=O)c2ccc(C)cc2)cc1	-1	-1	97	0	-1	-1	x	x
CC1(C)Cc2c(sc3[nH]c(=S)n(Cc4ccco4)c(=O)c23)CO1	4	0	98	-1	34*	0	7	17
CC(C)NC(=O)C1(C)CCN1C(=O)c1ccccc1F (stereo unspecified)	-10	-1	105	-1	-2	1	x	x
COC(=O)C1=C(C(=O)OC)SC2(S1)C(C(=O)OC)=C(C(=O)OC)SC1=C2c2cccc(C)c2NC1(C)C	13	0	97	-2	41*	0	11	45*
c1csc(CNCCCN2CCOCC2)c1	-1	0	102	-1	-1	-3	x	x
CCOC(CCn1ccc(O)c(Cc2ccc(Cl)cc2)c1=O)OCC	6	0	100	0	19	0	x	x
CCOc1ccc(N(CC(=O)N2CCc3ccccc32)S(=O)(=O)c2c(C)noc2C)cc1	-3	0	99	1	6	-2	x	x
Cc1ccc(S(=O)(=O)NCC(=O)OCc2csc(-c3ccccc3)n2)cc1	4	0	100	2	30*	2	15*	28
Cc1ccnc(Nc2nc(-c3ccc(O)cc3)cs2)c1	36	2	90	2	-5	-1	x	x
C[C@@H]1Cn2cnc(C(=O)Nc3ccccc3)c2C(=O)N1	1	1	100	-1	20	1	x	x
Cc1cc(C#N)c(C)c(SCc2[nH]nc3c2C(c2ccccc2)C(C#N)=C(N)O3)n1 (stereo unspecified)	2	0	98	0	31*	1	4	-6
COCCN1C(=O)c2ccccc2C1c1nc2ccccc2[nH]1 (stereo unspecified)	-2	4	104	3	x	x	x	x
S=c1nc[nH]c2c1[nH]c1ccccc12	-6	0	96	0	49*	-3	4	17
O=C(CNC(=O)c1ccco1)Nc1ccc(Cl)cc1	-10	0	98	-1	1	1	x	x
C[C@@H]1CN([C@H](C)CO)C(=O)CCCn2nncc2CO[C@H]1CN(C)S(=O)(=O)c1ccc(-n2cccn2)cc1	0	0	99	2	8	1	x	x
Cc1ccc(S(=O)(=O)N2CCCCC2)cc1NC(=O)COC(=O)c1cc[n+]([O-])cc1	-5	1	99	1	29*	2	3	-4
O=C(c1c(F)c(F)c(F)c(F)c1F)N1CCc2ccccc21	0	0	98	-1	33*	-1	17*	27
COC(=O)[C@H](Cc1ccccc1)NC(=O)NCCc1ccc(S(N)(=O)=O)cc1	-1	-1	93	0	1	-2	x	x
Cc1ccccc1CNC(=O)c1ccc(Cl)c([N+](=O)[O-])c1	-5	1	101	-1	31*	-2	20*	42*
NS(=O)(=O)c1ccc(NC(=O)COC(=O)c2ncc(Cl)c(Cl)c2Cl)cc1	-3	0	94	-2	32*	-1	13	29*
SMILES	Exocytosis inh	TbMetRS inhib	ABCB6 inh MLPCN	hiPSC survival	MC4R antagonist	MC4R barr agon	cAMP nonselect	MC4R antag conf
CS(=O)(=O)c1nc([N+](=O)[O-])nn1CCCc1ccccc1	12	0	92	-1	34*	-2	2	24
CCc1nc(SCC(=O)N2CCCCC2)c2c(=O)n(C)c(=O)n(C)c2n1	1	-1	102	0	3	-2	x	x
S=c1[nH]ncc2ccccc12	2	0	99	2	-9	-1	x	x
Cc1cc([N+](=O)[O-])nn1CC(=O)NCCc1c[nH]c2ccccc12	-1	-1	86	0	-8	0	x	x
Cc1ccc(-n2nc3c(N4CCC(C(=O)NCc5ccccc5C)CC4)nnc(C)c3c2C)cc1	31	0	94	0	10	9.6*	x	x
Cn1nc([N+](=O)[O-])nc1Sc1cccc2cccnc12	0	0	94	1	30*	0	8	3
C=CCN(CC=C)Cc1cc(=O)oc2cc(C)cc(C)c12	-4	0	100	1	x	x	x	x
CC(C)CCOc1ccc(/C=C2\CCn3c2nc2cc(C(=O)O)ccc2c3=O)cc1	0	-1	103	3	32*	2	0	-8
O=c1c(Cc2c(F)cccc2Cl)c(O)ccn1CCCN1CCOCC1	-4	1	97	1	30*	1	-7	-20
Cc1c(C(=O)N/N=C/c2ccncc2)no[n+]1[O-]	2	0	99	4	-3	-3	x	x
COC(=O)c1ccc(COC(=O)CNS(=O)(=O)c2ccc(C)cc2)cc1	0	0	93	1	40*	1	19*	26
c1ccc(-c2nc3c([nH]2)CCc2nonc2-3)cc1	-2	0	104	1	29*	-2	1	-3
Cc1ccc(-c2nnc(N3CCCCC3)c3ccccc23)cc1S(=O)(=O)N(C)C	10	0	96	1	17	1	x	x
CC(C)C(=O)Nc1nnc(S(=O)(=O)N2c3ccccc3CC2C)s1 (stereo unspecified)	-4	1	100	3	9	0	x	x
O=C(C(=O)N1CCCC1)c1c[nH]c2ccccc12	-4	1	96	0	3	-1	x	x
